# Test results reported in ChEMBL document CHEMBL1123783, “Synthesis and anticonvulsant activity of analogues of 4-amino-N-(1-phenylethyl)benzamide” (J Med Chem, 1987).
# Where “and” joins values, the source holds several entries; their conditions need not be identical. Identical values can stand only once.
# Legend:
# [1] = species on record: Mus musculus; test: Compound was evaluated for anticonvulsant activity against maximal electric shock induced seizures; assay type: functional
# How it was run: (§1)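 Male Carworth Farms number-one mice received the compound ip in 30% polyethylene glycol 400 before maximal electroshock testing, at several dose levels. The median effective dose (ED50) was obtained by the graphical method.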
# [2] = tested on: Mus musculus; test: Compound was evaluated for anticonvulsant activity against subcutaneous pentylenetetrazole-induced convulsions after 4 hr; D indicates no activity at 100 mg/kg; assay type: functional, organism-based; set-up: dose 100 mg/kg
# How it was run: (§2)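 Male Carworth Farms number-one mice were dosed ip in 30% PEG 400, at 30, 100 or 300 mg/kg (sometimes 600 mg/kg). Pentylenetetrazole, 85 mg/kg as a 0.5% solution, was injected subcutaneously in the posterior midline. Protection meant no episode of clonic spasms lasting at least 5 s during a 30-min observation period.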
# [3] = tested on: Mus musculus; test: Compound was evaluated for toxicity by rotarod assay method after 30 minutes at a dose of 100 mg/kg; assay type: organism-based; set-up: dose 100 mg/kg; conditions: in vivo, 0.5 h
# How it was run: (§3)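 Male Carworth Farms number-one mice received test compound intraperitoneally in 30% polyethylene glycol 400 at 30, 100 and 300 mg/kg, with 600 mg/kg in some cases. Neurological deficit was read at 30 min or 4 h after dosing on a 1-in.-diameter knurled plastic rod turning at 6 rpm. Toxicity was scored as failure to stay on the rod for 1 min.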
# [4] = Protective index is the ratio of TD50 to ED50; assay type: ADME
# How it was run: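 Protective index was calculated as rotorod TD50 divided by anti-MES ED50. Both were graphical median doses from ip dosing in 30% PEG 400 in male Carworth Farms mice.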
# [5] = tested on: Mus musculus; test: Compound was evaluated for anticonvulsant activity against subcutaneous pentylenetetrazole-induced convulsions after 30 minutes; D indicates no activity at 100 mg/kg; assay type: functional, organism-based; set-up: dose 100 mg/kg; how it was run: as §2
# [6] = Compound was evaluated for anticonvulsant activity by rotarod procedure; assay type: ADME, organism-based; conditions: mouse, in vivo
# How it was run: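 Male Carworth Farms mice were dosed ip in 30% PEG 400 and then placed on a knurled plastic rod 1 in. in diameter, rotating at 6 rpm. Neurotoxicity was failure to stay on the rod for 1 min. TD50 was derived graphically.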
# [7] = tested on: Mus musculus; test: Compound was evaluated for anticonvulsant activity against maximal electric shock (MES) induced convulsions after 4 hr at a dose of 100 mg/kg; assay type: functional
# [8] = tested on: Mus musculus; test: Compound was evaluated for toxicity by rotarod assay method after 4 hr at a dose of 100 mg/kg; assay type: organism-based; set-up: dose 100 mg/kg; conditions: in vivo; how it was run: as §3
# [9] = tested on: Mus musculus; test: Compound was evaluated for anticonvulsant activity against maximal electric shock (MES) induced convulsions after 30 minutes at a dose of 30 mg/kg; assay type: functional
# [10] = tested on: Mus musculus; test: Compound was evaluated for toxicity by rotarod assay method after 4 hr; C indicates no activity at 300 mg/kg.; assay type: organism-based; set-up: dose 300 mg/kg; conditions: in vivo; how it was run: as §3
# [11] = tested on: Mus musculus; test: Compound was evaluated for anticonvulsant activity against subcutaneous pentylenetetrazole-induced convulsions after 30 minutes; C indicates no activity at 300 mg/kg.; assay type: functional, organism-based; set-up: dose 300 mg/kg; how it was run: as §2
# [12] = tested on: Mus musculus; test: Compound was evaluated for toxicity by rotarod assay method after 30 minutes; C indicates no activity at 300 mg/kg.; assay type: organism-based; set-up: dose 300 mg/kg; conditions: in vivo, 0.5 h; how it was run: as §3
# [13] = tested on: Mus musculus; test: Compound was evaluated for anticonvulsant activity against subcutaneous pentylenetetrazole-induced convulsions after 4 hr at a dose of 100 mg/kg; assay type: functional; how it was run: as §2
# [14] = tested on: Mus musculus; test: Compound was evaluated for anticonvulsant activity against maximal electric shock (MES) induced convulsions after 4 hr; C indicates no activity at 300 mg/kg.; assay type: functional, organism-based; set-up: dose 300 mg/kg
# [15] = tested on: Mus musculus; test: Compound was evaluated for anticonvulsant activity against maximal electric shock (MES) induced convulsions after 30 minutes; C indicates no activity at 300 mg/kg.; assay type: functional, organism-based; set-up: dose 300 mg/kg
# [16] = tested on: Mus musculus; test: Compound was evaluated for toxicity by rotarod assay method after 4 hr; C is inactive at 300 mg/kg.; assay type: organism-based; set-up: dose 300 mg/kg; conditions: in vivo; how it was run: as §3
# [17] = tested on: Mus musculus; test: Compound was evaluated for toxicity by rotarod assay method after 30 minutes;C is inactive at 300 mg/kg.; assay type: organism-based; set-up: dose 300 mg/kg; conditions: in vivo, 0.5 h; how it was run: as §3
# [18] = tested on: Mus musculus; test: Compound was evaluated for anticonvulsant activity against maximal electric shock (MES) induced convulsions after 30 minutes;C is inactive at 300 mg/kg.; assay type: functional, organism-based; set-up: dose 300 mg/kg
# [19] = tested on: Mus musculus; test: Compound was evaluated for anticonvulsant activity against maximal electric shock (MES) induced convulsions after 4 hr; C is inactive at 300 mg/kg.; assay type: functional, organism-based; set-up: dose 300 mg/kg
# [20] = tested on: Mus musculus; test: Compound was evaluated for anticonvulsant activity against subcutaneous pentylenetetrazole-induced convulsions after 4 hr; C is inactive at 300 mg/kg.; assay type: functional, organism-based; set-up: dose 300 mg/kg; how it was run: as §2
# [21] = tested on: Mus musculus; test: Compound was evaluated for anticonvulsant activity against subcutaneous pentylenetetrazole-induced convulsions after 30 minutes;C is inactive at 300 mg/kg.; assay type: functional, organism-based; set-up: dose 300 mg/kg; how it was run: as §2
# [22] = species on record: Mus musculus; test: Hypnotic dose was evaluated in mice; assay type: functional
# [23] = Lethal dose was evaluated in mice; assay type: toxicity, organism-based; conditions: mouse, in vivo
# [24] = tested on: Mus musculus; test: Compound was evaluated for anticonvulsant activity against subcutaneous pentylenetetrazole-induced convulsions after 4 hr; C indicates no activity at 300 mg/kg.; assay type: functional, organism-based; set-up: dose 300 mg/kg; how it was run: as §2
# [25] = tested on: Mus musculus; test: Compound was evaluated for anticonvulsant activity against maximal electric shock (MES) induced convulsions after 30 minutes at a dose of 300 mg/kg; assay type: functional
# [26] = tested on: Mus musculus; test: Compound was evaluated for anticonvulsant activity against subcutaneous pentylenetetrazole-induced convulsions after 30 minutes;C indicates no activity at 300 mg/kg.; assay type: functional, organism-based; set-up: dose 300 mg/kg; how it was run: as §2
# [27] = tested on: Mus musculus; test: Compound was evaluated for toxicity by rotarod assay method after 4 hr at a dose of 300 mg/kg; assay type: organism-based; set-up: dose 300 mg/kg; conditions: in vivo; how it was run: as §3
# [28] = tested on: Mus musculus; test: Compound was evaluated for toxicity by rotarod assay method after 30 minutes at a dose of 600 mg/kg; assay type: organism-based; set-up: dose 600 mg/kg; conditions: in vivo, 0.5 h; how it was run: as §3
# [29] = tested on: Mus musculus; test: Compound was evaluated for toxicity by rotarod assay method after 4 hr; E indicates no activity at 30 mg/kg.; assay type: organism-based; set-up: dose 30 mg/kg; conditions: in vivo; how it was run: as §3
# [30] = tested on: Mus musculus; test: Compound was evaluated for anticonvulsant activity against subcutaneous pentylenetetrazole-induced convulsions after 4 hr; E indicates no activity at 30 mg/kg.; assay type: functional, organism-based; set-up: dose 30 mg/kg; how it was run: as §2
# [31] = tested on: Mus musculus; test: Compound was evaluated for anticonvulsant activity against maximal electric shock (MES) induced convulsions after 4 hr; E indicates no activity at 30 mg/kg.; assay type: functional, organism-based; set-up: dose 30 mg/kg
# [32] = tested on: Mus musculus; test: Compound was evaluated for anticonvulsant activity against subcutaneous pentylenetetrazole-induced convulsions after 30 minutes; E indicates no activity at 30 mg/kg.; assay type: functional, organism-based; set-up: dose 30 mg/kg; how it was run: as §2
# [33] = tested on: Mus musculus; test: Compound was evaluated for anticonvulsant activity against maximal electric shock (MES) induced convulsions after 30 minutes; C is inactive at 300 mg/kg.; assay type: functional, organism-based; set-up: dose 300 mg/kg
# [34] = tested on: Mus musculus; test: Compound was evaluated for toxicity by rotarod assay method after 30 minutes; C is inactive at 300 mg/kg.; assay type: organism-based; set-up: dose 300 mg/kg; conditions: in vivo, 0.5 h; how it was run: as §3
# [35] = species on record: Mus musculus; test: Compound was evaluated for anticonvulsant activity against maximal electroshock seizures; assay type: functional; how it was run: as §1
# [36] = tested on: Mus musculus; test: Compound was evaluated for anticonvulsant activity against maximal electric shock (MES) induced convulsions after 4 hr at a dose of 300 mg/kg; assay type: functional
smiles,measurement,setting,value
CNCc1ccc(C(=O)NC(C)c2ccccc2)cc1 (centres undefined),ED50,[1],13.5 mg/kg
same,Activity,[2],No activity at 100 mg/kg
same,Toxicity,[3],3
same,selectivity ratio,[4]; read-out: Protective index,1.66
same,Activity,[5],No activity at 100 mg/kg
same,TD50,[6],22.4 mg/kg
same,Activity,[7],3
same,Toxicity,[8],3
same,Activity,[9],4
COc1ccc(C(C)NC(=O)c2ccc(N)cc2)cc1 (centres undefined),Toxicity,[10],No activity at 300 mg/kg
same,Activity,[11],No activity at 300 mg/kg
same,Toxicity,[12],No activity at 300 mg/kg
same,Activity,[13],3
same,Activity,[14],No activity at 300 mg/kg
same,Activity,[15],No activity at 300 mg/kg
CC(NC(=O)c1ccccc1)c1ccccc1 (centres undefined),Toxicity,[16],No activity at 300 mg/kg
same,Toxicity,[17],No activity at 300 mg/kg
same,Activity,[18],No activity at 300 mg/kg
same,Activity,[19],No activity at 300 mg/kg
same,Activity,[20],No activity at 300 mg/kg
same,Activity,[21],No activity at 300 mg/kg
CC(NC(=O)c1ccc(N)cc1)c1ccccc1 (centres undefined),HD50,[22],461.76 mg/kg
same,Protective index,[4],9.5 and 4.1
same,LD50,[23],718 mg/kg
CC(NC(=O)c1ccc(N)cc1)c1ccc(F)cc1 (centres undefined),Activity,[24],No activity at 300 mg/kg
same,Activity,[25],2
same,Activity,[26],No activity at 300 mg/kg
same,Toxicity,[12],No activity at 300 mg/kg
same,Activity,[7],3
same,Toxicity,[27],2
CC(NCc1ccccc1N)c1ccccc1 (centres undefined),Toxicity,[28],1
same,Toxicity,[29],No activity at 30 mg/kg
same,Activity,[25],2
same,Activity,[30],No activity at 30 mg/kg
same,Activity,[31],No activity at 30 mg/kg
same,Activity,[32],No activity at 30 mg/kg
CCOC(=O)Nc1ccc(C(=O)NC(C)c2ccccc2)cc1 (centres undefined),Toxicity,[16],No activity at 300 mg/kg
same,Activity,[33],No activity at 300 mg/kg
same,Activity,[19],No activity at 300 mg/kg
same,Toxicity,[34],No activity at 300 mg/kg
same,Activity,[20],No activity at 300 mg/kg
same,Activity,[21],No activity at 300 mg/kg
CN(C)c1ccc(C(=O)NCc2ccccc2)cc1,Toxicity,[10],No activity at 300 mg/kg
same,Activity,[11],No activity at 300 mg/kg
same,ED50,[35],233 mg/kg
same,Activity,[24],No activity at 300 mg/kg
same,Toxicity,[12],No activity at 300 mg/kg
same,Activity,[36],2
same,Activity,[15],No activity at 300 mg/kg
